Source: ChEMBL document CHEMBL1130231, “Betidamino acid scan of the GnRH antagonist acyline” (J Med Chem, 1997)

What follows are molecules tested against T1, Gonadotropin-releasing hormone receptor (Rattus norvegicus, UniProt P30969) (assay: Inhibition of binding of radiolabeled histrelin to Gonadotropin-releasing hormone receptor (GnRHr) in rat pituitary gland membranes).
T1 sequence (P30969 whole entry): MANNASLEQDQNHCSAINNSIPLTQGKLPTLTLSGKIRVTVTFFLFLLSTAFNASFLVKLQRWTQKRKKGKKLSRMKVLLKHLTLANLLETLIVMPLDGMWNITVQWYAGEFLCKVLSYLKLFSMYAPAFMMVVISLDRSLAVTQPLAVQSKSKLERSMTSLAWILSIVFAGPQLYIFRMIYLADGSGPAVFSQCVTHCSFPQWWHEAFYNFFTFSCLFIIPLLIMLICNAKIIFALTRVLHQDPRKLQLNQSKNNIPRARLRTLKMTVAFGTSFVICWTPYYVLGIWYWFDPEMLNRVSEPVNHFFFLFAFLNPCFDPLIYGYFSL
Format: cell membranes, Membrane
How it was run: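 Rat anterior pituitary membranes (male and female glands equal numbers), homogenized in 0.32 M sucrose/aprotinin, 4000g pellet, diluted 15-fold in 10 mM Hepes, 0.2% BSA, pH 7.6. Filtration onto PEI-treated glass filters, scintillation counting. IC50 in nM, duplicate, n = 1.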

Structure (SMILES)	IC50
CC(=O)Nc1ccc(C[C@H](NC(=O)[C@H](CO)NC(=O)[C@@H](Cc2cccnc2)NC(=O)[C@@H](Cc2ccc(Cl)cc2)NC(=O)[C@@H](Cc2ccc3ccccc3c2)NC(C)=O)C(=O)N[C@@H](C(=O)N[C@@H](CC(C)C)C(=O)N[C@@H](CCCCNC(C)C)C(=O)N2CCC[C@H]2C(=O)N[C@H](C)C(N)=O)N(C)C(=O)c2ccc(NC(C)=O)cc2)cc1 (mixture of isomers)	1.9 nM
CC(=O)Nc1ccc(C[C@H](NC(=O)[C@H](NC=O)NC(=O)[C@@H](Cc2cccnc2)NC(=O)[C@@H](Cc2ccc(Cl)cc2)NC(=O)[C@@H](Cc2ccc3ccccc3c2)NC(C)=O)C(=O)N[C@H](Cc2ccc(NC(C)=O)cc2)C(=O)N[C@@H](CC(C)C)C(=O)N[C@@H](CCCCNC(C)C)C(=O)N2CCC[C@H]2C(=O)N[C@H](C)C(N)=O)cc1	0.84 nM
CN[C@@H](NC(=O)[C@@H]1CCCN1C(=O)[C@H](CCCCNC(C)C)NC(=O)[C@H](CC(C)C)NC(=O)[C@@H](Cc1ccc(NC(C)=O)cc1)NC(=O)[C@H](Cc1ccc(NC(C)=O)cc1)NC(=O)[C@H](CO)NC(=O)[C@@H](Cc1cccnc1)NC(=O)[C@@H](Cc1ccc(Cl)cc1)NC(=O)[C@@H](Cc1ccc2ccccc2c1)NC(C)=O)C(N)=O	0.9 nM
CC(=O)Nc1ccc(C[C@H](NC(=O)[C@H](CO)NC(=O)[C@@H](Cc2cccnc2)NC(=O)[C@@H](Cc2ccc(Cl)cc2)NC(=O)[C@@H](Cc2ccc3ccccc3c2)NC(C)=O)C(=O)N[C@H](C(=O)N[C@@H](CC(C)C)C(=O)N[C@@H](CCCCNC(C)C)C(=O)N2CCC[C@H]2C(=O)N[C@H](C)C(N)=O)N(C)C(=O)c2ccc(NC(C)=O)cc2)cc1 (mixture of isomers)	5.3 nM
CC(=O)Nc1ccc(C[C@H](NC(=O)[C@H](CO)NC(=O)[C@@H](Cc2cccnc2)NC(=O)[C@H](NC(=O)c2cnccn2)NC(=O)[C@@H](Cc2ccc3ccccc3c2)NC(C)=O)C(=O)N[C@H](Cc2ccc(NC(C)=O)cc2)C(=O)N[C@@H](CC(C)C)C(=O)N[C@@H](CCCCNC(C)C)C(=O)N2CCC[C@H]2C(=O)N[C@H](C)C(N)=O)cc1 (single isomer, unassigned)	1700 nM
CC(=O)Nc1ccc(C[C@H](NC(=O)[C@H](CO)NC(=O)[C@@H](Cc2cccnc2)NC(=O)[C@@H](Cc2ccc(Cl)cc2)NC(=O)[C@@H](NC(C)=O)N(C)C(=O)c2ccc3ccccc3c2)C(=O)N[C@H](Cc2ccc(NC(C)=O)cc2)C(=O)N[C@@H](CC(C)C)C(=O)N[C@@H](CCCCNC(C)C)C(=O)N2CCC[C@H]2C(=O)N[C@H](C)C(N)=O)cc1 (single isomer, unassigned)	0.3 nM
CC(=O)Nc1ccc(C[C@H](NC(=O)[C@H](CO)NC(=O)[C@@H](Cc2cccnc2)NC(=O)[C@@H](Cc2ccc(Cl)cc2)NC(=O)[C@@H](Cc2ccc3ccccc3c2)NC(C)=O)C(=O)N[C@H](Cc2ccc(NC(C)=O)cc2)C(=O)N[C@@H](CC(C)C)C(=O)N[C@@H](CCCCNC(C)C)C(=O)N2CCC[C@H]2C(=O)N[C@H](C(N)=O)N(C)C=O)cc1	0.67 nM
CC(=O)Nc1ccc(C[C@@H](NC(=O)[C@H](NC(=O)[C@H](CO)NC(=O)[C@@H](Cc2cccnc2)NC(=O)[C@@H](Cc2ccc(Cl)cc2)NC(=O)[C@@H](Cc2ccc3ccccc3c2)NC(C)=O)N(C)C(=O)c2ccc(NC(C)=O)cc2)C(=O)N[C@@H](CC(C)C)C(=O)N[C@@H](CCCCNC(C)C)C(=O)N2CCC[C@H]2C(=O)N[C@H](C)C(N)=O)cc1	0.43 nM
CC(=O)Nc1ccc(C[C@H](NC(=O)[C@@H](NC(=O)[C@@H](Cc2cccnc2)NC(=O)[C@@H](Cc2ccc(Cl)cc2)NC(=O)[C@@H](Cc2ccc3ccccc3c2)NC(C)=O)N(C)C=O)C(=O)N[C@H](Cc2ccc(NC(C)=O)cc2)C(=O)N[C@@H](CC(C)C)C(=O)N[C@@H](CCCCNC(C)C)C(=O)N2CCC[C@H]2C(=O)N[C@H](C)C(N)=O)cc1 (single isomer, unassigned)	5.5 nM
CC(=O)Nc1ccc(C[C@@H](NC(=O)[C@H](NC(=O)c2ccc(O)cc2)NC(=O)[C@H](CO)NC(=O)[C@@H](Cc2cccnc2)NC(=O)[C@@H](Cc2ccc(Cl)cc2)NC(=O)[C@@H](Cc2ccc3ccccc3c2)NC(C)=O)C(=O)N[C@@H](CC(C)C)C(=O)N[C@@H](CCCCNC(C)C)C(=O)N2CCC[C@H]2C(=O)N[C@H](C)C(N)=O)cc1	0.3 nM
